Laboratory results as given in ChEMBL document CHEMBL1154547, “Salicylanilide esters of N-protected amino acids as novel antimicrobial agents” (Bioorg Med Chem Lett, 2009).
Values after ≈ are worked out from the molar mass of the structure shown.

Tests used:
[1] = system: Aspergillus fumigatus; experiment: Antifungal activity against Aspergillus fumigatus 231 after 48 hrs by broth microdilution method; type: functional
Procedure, shortened: (§1)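 In vitro antifungal screening against eight strains. Compounds tested at concentrations in the range 62.5–1.95 µmol/L.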

[2] = system: Trichosporon beigelii; experiment: Antifungal activity against Trichosporon beigelii 1188 after 48 hrs by broth microdilution method; type: functional; procedure, shortened: as §1
[3] = system: Candida tropicalis; experiment: Antifungal activity against Candida tropicalis ATCC 156 after 24 hrs by broth microdilution method; type: functional; settings: ATCC 156, 24 h; procedure, shortened: as §1
[4] = system: Mycobacterium tuberculosis; experiment: Antitubercular activity against Mycobacterium tuberculosis H37Rv at 6.25 ug/ml by microplate alamar blue assay; type: functional
Procedure, shortened: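 Primary single-concentration screen at the TAACF against M. tuberculosis H37Rv (ATCC 27294) in BACTEC 12B medium, read by Microplate Alamar Blue Assay. Each compound was tested at 6.25 per mL, or at the molar equivalent of the highest-molecular-weight compound in its congener series.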

[5] = system: Nakaseomyces glabratus; experiment: Antifungal activity against Candida glabrata 20/I after 48 hrs by broth microdilution method; type: functional; procedure, shortened: as §1
[6] = system: Candida tropicalis; experiment: Antifungal activity against Candida tropicalis ATCC 156 after 48 hrs by broth microdilution method; type: functional; settings: ATCC 156, 48 h; procedure, shortened: as §1
[7] = system: Trichophyton mentagrophytes; experiment: Antifungal activity against Trichophyton mentagrophytes 445 after 24 hrs by broth microdilution method; type: functional; procedure, shortened: as §1
[8] = system: Pichia kudriavzevii; experiment: Antifungal activity against Candida krusei E28 after 48 hrs by broth microdilution method; type: functional; procedure, shortened: as §1
[9] = system: Trichophyton mentagrophytes; experiment: Antifungal activity against Trichophyton mentagrophytes 445 after 48 hrs by broth microdilution method; type: functional; procedure, shortened: as §1
[10] = Lipophilicity, log K of the compound; type: physicochemical
Procedure, shortened: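 Mobile phase used methanol as organic modifier. The capacity factor k was measured and log k calculated from it. Chiral compounds were measured several times.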

[11] = system: Lichtheimia corymbifera; experiment: Antifungal activity against Absidia corymbifera 272 after 48 hrs by broth microdilution method; type: functional; procedure, shortened: as §1
[12] = system: Mycobacterium tuberculosis; experiment: Antitubercular activity against Mycobacterium tuberculosis H37Rv by microplate alamar blue assay; type: functional
[13] = system: Lichtheimia corymbifera; experiment: Antifungal activity against Absidia corymbifera 272 after 24 hrs by broth microdilution method; type: functional; procedure, shortened: as §1
[14] = system: Nakaseomyces glabratus; experiment: Antifungal activity against Candida glabrata 20/I after 24 hrs by broth microdilution method; type: functional; procedure, shortened: as §1
[15] = system: Candida albicans; experiment: Antifungal activity against Candida albicans ATCC 44859 after 48 hrs by broth microdilution method; type: functional; settings: ATCC 44859, 48 h; procedure, shortened: as §1
[16] = system: Aspergillus fumigatus; experiment: Antifungal activity against Aspergillus fumigatus 231 after 24 hrs by broth microdilution method; type: functional; procedure, shortened: as §1
[17] = system: Candida albicans; experiment: Antifungal activity against Candida albicans ATCC 44859 after 24 hrs by broth microdilution method; type: functional; settings: ATCC 44859, 24 h; procedure, shortened: as §1
[18] = system: Pichia kudriavzevii; experiment: Antifungal activity against Candida krusei E28 after 24 hrs by broth microdilution method; type: functional; procedure, shortened: as §1
[19] = system: Trichosporon beigelii; experiment: Antifungal activity against Trichosporon beigelii 1188 after 24 hrs by broth microdilution method; type: functional; procedure, shortened: as §1

With `O=C(CNC(=O)OCc1ccccc1)Oc1ccc(Cl)cc1C(=O)Nc1ccc(C(F)(F)F)cc1` the IC80 [1] was > 125 µg/mL, the IC80 [2] was 31.2 µg/mL (≈ 61.7 µM) and the IC80 [3] was 125 µg/mL (≈ 247 µM). For the same compound, the inhibition at 6.25 µg/mL [4] was 89%, the IC80 [5] was > 125 µg/mL and the IC80 [6] was > 125 µg/mL. It also gave an IC80 [7] of 15.6 µg/mL (≈ 30.8 µM), an IC80 [8] of 31.2 µg/mL (≈ 61.7 µM) and an IC80 [9] of 15.6 µg/mL (≈ 30.8 µM). For the same compound, the “log K” value [10] was 0.7292, the IC80 [11] was 31.2 µg/mL (≈ 61.7 µM) and the MIC [12] was > 6.25 µg/mL. For the same compound, the IC80 [13] was 31.2 µg/mL (≈ 61.7 µM), the IC80 [14] was 31.2 µg/mL (≈ 61.7 µM) and the IC80 [15] was 62.5 µg/mL (≈ 123 µM). The IC80 [16] was 125 µg/mL (≈ 247 µM), the IC80 [17] was 62.5 µg/mL (≈ 123 µM) and the IC80 [18] was 31.2 µg/mL (≈ 61.7 µM). The IC80 [19] was 31.2 µg/mL (≈ 61.7 µM).

For `C[C@H](NC(=O)OCc1ccccc1)C(=O)Oc1ccc(Cl)cc1C(=O)Nc1ccc(C(F)(F)F)cc1`, the IC80 [1] was 15.6 µg/mL (≈ 30 µM), the IC80 [2] was 250 µg/mL (≈ 480 µM) and the IC80 [3] was 500 µg/mL (≈ 960 µM). For the same compound, the inhibition at 6.25 µg/mL [4] was 99%, the IC80 [5] was 250 µg/mL (≈ 480 µM) and the IC80 [6] was 500 µg/mL (≈ 960 µM). It also gave an IC80 [7] of 1.95 µg/mL (≈ 3.74 µM), an IC80 [8] of 31.2 µg/mL (≈ 60 µM) and an IC80 [9] of 1.95 µg/mL (≈ 3.74 µM). The “log K” value [10] was 0.8149, the IC80 [11] was 62.5 µg/mL (≈ 120 µM) and the MIC [12] was 3.13 µg/mL (≈ 6.01 µM). The IC80 [13] was 31.2 µg/mL (≈ 60 µM), the IC80 [14] was 125 µg/mL (≈ 240 µM) and the IC80 [15] was 250 µg/mL (≈ 480 µM). It also gave an IC80 [16] of 7.81 µg/mL (≈ 15 µM), an IC80 [17] of 62.5 µg/mL (≈ 120 µM) and an IC80 [18] of 7.81 µg/mL (≈ 15 µM). For the same compound, the IC80 [19] was 62.5 µg/mL (≈ 120 µM).

For `O=C(N[C@@H](Cc1ccccc1)C(=O)Oc1ccc(Cl)cc1C(=O)Nc1ccc(Cl)cc1)OCc1ccccc1`, the IC80 [1] was > 62.5 µg/mL, the IC80 [2] was 62.5 µg/mL (≈ 111 µM) and the IC80 [3] was 31.2 µg/mL (≈ 55.5 µM). The inhibition at 6.25 µg/mL [4] was 16%, the IC80 [5] was 31.2 µg/mL (≈ 55.5 µM) and the IC80 [6] was 31.2 µg/mL (≈ 55.5 µM). For the same compound, the IC80 [7] was 7.81 µg/mL (≈ 13.9 µM), the IC80 [8] was 15.6 µg/mL (≈ 27.7 µM) and the IC80 [9] was 7.81 µg/mL (≈ 13.9 µM). For the same compound, the “log K” value [10] was 1.0971, the IC80 [11] was 15.6 µg/mL (≈ 27.7 µM) and the MIC [12] was > 6.25 µg/mL. It also gave an IC80 [13] of 15.6 µg/mL (≈ 27.7 µM), an IC80 [14] of 31.2 µg/mL (≈ 55.5 µM) and an IC80 [15] of 62.5 µg/mL (≈ 111 µM). The IC80 [16] was > 62.5 µg/mL, the IC80 [17] was 62.5 µg/mL (≈ 111 µM) and the IC80 [18] was 15.6 µg/mL (≈ 27.7 µM). The IC80 [19] was 31.2 µg/mL (≈ 55.5 µM).

In the case of `C[C@@H](NC(=O)OCc1ccccc1)C(=O)Oc1ccc(Cl)cc1C(=O)Nc1cccc(Cl)c1`, the IC80 [1] is reported as > 62.5 µg/mL, the IC80 [2] is reported as > 62.5 µg/mL and the IC80 [3] is reported as 62.5 µg/mL (≈ 128 µM). For the same compound, the inhibition at 6.25 µg/mL [4] was 36%, the IC80 [5] was 62.5 µg/mL (≈ 128 µM) and the IC80 [6] was > 62.5 µg/mL. It also gave an IC80 [7] of 7.81 µg/mL (≈ 16 µM), an IC80 [8] of 31.2 µg/mL (≈ 64.1 µM) and an IC80 [9] of 7.81 µg/mL (≈ 16 µM). The “log K” value [10] was 0.699, the IC80 [11] was 31.2 µg/mL (≈ 64.1 µM) and the MIC [12] was > 6.25 µg/mL. For the same compound, the IC80 [13] was 31.2 µg/mL (≈ 64.1 µM), the IC80 [14] was 62.5 µg/mL (≈ 128 µM) and the IC80 [15] was > 62.5 µg/mL. For the same compound, the IC80 [16] was > 62.5 µg/mL, the IC80 [17] was 62.5 µg/mL (≈ 128 µM) and the IC80 [18] was 31.2 µg/mL (≈ 64.1 µM). The IC80 [19] was > 62.5 µg/mL.

For `O=C(CNC(=O)OCc1ccccc1)Oc1ccc(Cl)cc1C(=O)Nc1ccc(Cl)c(Cl)c1`, the IC80 [1] was > 62.5 µg/mL, the IC80 [2] was > 62.5 µg/mL and the IC80 [3] was > 62.5 µg/mL. The inhibition at 6.25 µg/mL [4] was 0%, the IC80 [5] was > 62.5 µg/mL and the IC80 [6] was > 62.5 µg/mL. For the same compound, the IC80 [7] was 31.2 µg/mL (≈ 61.5 µM), the IC80 [8] was > 62.5 µg/mL and the IC80 [9] was 31.2 µg/mL (≈ 61.5 µM). For the same compound, the “log K” value [10] was 0.8639, the IC80 [11] was > 62.5 µg/mL and the MIC [12] was > 6.25 µg/mL. For the same compound, the IC80 [13] was 62.5 µg/mL (≈ 123 µM), the IC80 [14] was > 62.5 µg/mL and the IC80 [15] was > 62.5 µg/mL. For the same compound, the IC80 [16] was > 62.5 µg/mL, the IC80 [17] was > 62.5 µg/mL and the IC80 [18] was > 62.5 µg/mL. The IC80 [19] was > 62.5 µg/mL.

With `O=C(CNC(=O)OCc1ccccc1)Oc1ccc(Cl)cc1C(=O)Nc1cccc(Cl)c1` the IC80 [1] was > 62.5 µg/mL, the IC80 [2] was > 62.5 µg/mL and the IC80 [3] was > 62.5 µg/mL. The inhibition at 6.25 µg/mL [4] was 7%, the IC80 [5] was > 62.5 µg/mL and the IC80 [6] was > 62.5 µg/mL. The IC80 [7] was 31.2 µg/mL (≈ 66 µM), the IC80 [8] was 62.5 µg/mL (≈ 132 µM) and the IC80 [9] was 31.2 µg/mL (≈ 66 µM). For the same compound, the “log K” value [10] was 0.6119, the IC80 [11] was 62.5 µg/mL (≈ 132 µM) and the MIC [12] was > 6.25 µg/mL. The IC80 [13] was 62.5 µg/mL (≈ 132 µM), the IC80 [14] was 62.5 µg/mL (≈ 132 µM) and the IC80 [15] was > 62.5 µg/mL. The IC80 [16] was > 62.5 µg/mL, the IC80 [17] was > 62.5 µg/mL and the IC80 [18] was 62.5 µg/mL (≈ 132 µM). The IC80 [19] was > 62.5 µg/mL.
